Non-standard residues stand in square brackets, D forms with d. Residues, ends and D or L forms follow the SMILES beside them. *: point of attachment. Cha = N[C@@H](CC1CCCCC1)C(=O)O; Decanoyl = CCCCCCCCCC(=O)*; Heptanoyl = CCCCCCC(=O)*; Octanoyl = CCCCCCCC(=O)*; Dab = NCC[C@H](N)C(=O)O; Hexanoyl = CCCCCC(=O)*
How the values were obtained:
[1] = tested on: Klebsiella pneumoniae ATCC 13883; assay: Sensitization to antibiotics, checkerboard MIC; assay type: cell-based; settings: for Sensitization factor, clarithromycin, Klebsiella pneumoniae ATCC 13883: MIC without / with 4 μg/mL paenipeptin; for Sensitization factor, rifampicin, Klebsiella pneumoniae ATCC 13883: ratio of the MIC in the absence of paenipeptins to that in the presence of 4 μg/mL
[2] = tested on: Acinetobacter baumannii ATCC 19606; assay: Sensitization to antibiotics, checkerboard MIC; assay type: cell-based; settings: for Sensitization factor, rifampicin, Acinetobacter baumannii ATCC 19606: ratio of the MIC in the absence of paenipeptins to that in the presence of 4 μg/mL
K. pneumoniae UAMS-KPPR3 = assay: MIC, polymyxin-resistant strain; assay type: cell-based, Klebsiella pneumoniae; settings: polymyxin-resistant derivative of K. pneumoniae ATCC 13883
[3] = tested on: Klebsiella pneumoniae AR 0109; assay: MIC, polymyxin-resistant strain; assay type: cell-based; settings: FDA-CDC Antibiotic-Resistance Bank
K. pneumoniae UAMS-KPPR1 = assay: MIC, polymyxin-resistant strain; assay type: cell-based, Klebsiella pneumoniae; settings: polymyxin-resistant derivative of K. pneumoniae ATCC 13883
E. coli UAMS-ECPR1 = assay: MIC, polymyxin-resistant strain; assay type: cell-based, Escherichia coli; settings: polymyxin-resistant derivative of E. coli ATCC 25922
E. coli UAMS-ECPR2 = assay type: cell-based, Escherichia coli; settings: polymyxin-resistant derivative of E. coli ATCC 25922
[4] = cited from earlier work
Gram-negative bacteria = settings: cited from earlier work
[5] = tested on: methicillin-resistant S. aureus ATCC 43300
P. aeruginosa ATCC 27853 [6] = tested on: P. aeruginosa ATCC 27853
[7] = tested on: methicillin-resistant S. aureus strain LAC; assay: Catheter-associated biofilm in vitro; assay type: cell-based, Staphylococcus aureus; settings: for reduction of viable biofilm-associated S. aureus cells: established catheter biofilm, n=6 catheters
P. aeruginosa ATCC 27853 [8] = assay: Catheter-associated biofilm in vitro; assay type: cell-based, Pseudomonas aeruginosa; settings: 40× MIC (40 μg/ml), 72 h exposure, n=6
S. aureus ATCC 29213 [9] = assay: Potassium ion release assay, PBFI probe; assay type: cell-based, Staphylococcus aureus; settings: PBFI fluorescence; tested 8–64 μg/mL
P. aeruginosa ATCC 27853 [10] = assay: Impact of purified lipopolysaccharide; assay type: cell-based, Pseudomonas aeruginosa; settings: LPS from E. coli O111:B4 at 100 μg/ml; analogue 17 at 16 μg/mL; 37°C, 60 min
In short: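 Cells are diluted in TSB to about 10^6 CFU/mL. E. coli O111:B4 LPS (final 10, 25, 50 or 100 μg/mL) is added, then test compound at final 16 μg/mL. Incubation is 60 min at 37 °C with shaking at 200 rpm. Survivors are counted on TSA. Three independent experiments are run, one replicate each. Counts are analysed by ANOVA and Tukey HSD.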

P. aeruginosa ATCC 27853 [11] = assay: Time-kill assay; assay type: cell-based, Pseudomonas aeruginosa
In short: (§1)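 Time-kill is run with test compound at 8, 16 and 32 μg/mL. Surviving cells are counted by plating on TSA at 0, 2, 4, 6 and 24 h. Three independent experiments are run, one replicate each. Results are given as mean ± standard deviation, and final-timepoint counts are compared by ANOVA with Tukey HSD.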

S. aureus ATCC 29213 [12] = assay: Time-kill assay; assay type: cell-based, Staphylococcus aureus; settings: for reduction of viable S. aureus cells: after 4 h
In short: as §1

[13] = tested on: Escherichia coli ATCC 25922; assay: MIC in 95% human serum; assay type: cell-based; settings: against both E. coli and S. aureus; 95% human serum versus TSB
P. aeruginosa ATCC 27853 [14] = assay: Potassium ion release assay, PBFI probe; assay type: cell-based, Pseudomonas aeruginosa; settings: PBFI fluorescence; tested 8–64 μg/mL
P. aeruginosa ATCC 27853 [15] = assay: Cytoplasmic membrane integrity assay, DiSC3; assay type: cell-based, Pseudomonas aeruginosa; settings: increase of DiSC3(5) fluorescence; tested 8–64 μg/mL; buffer with 0.2 mM EDTA
S. aureus ATCC 29213 [16] = assay: Cytoplasmic membrane integrity assay, DiSC3; assay type: cell-based, Staphylococcus aureus; settings: increase of DiSC3(5) fluorescence; tested 8–64 μg/mL
[17] = MIC without / with 4 μg/mL paenipeptin

CC[C@H](C)[C@H](NC(=O)[C@H](CCN)NC(=O)[C@@H](N)CC1CCCCC1)C(=O)N[C@@H](CCN)C(=O)N[C@H](Cc1ccccc1)C(=O)N[C@@H](CC(C)C)C(=O)N[C@@H](CCN)C(=O)N[C@@H](C(=O)N[C@@H](CC(C)C)C(=O)N[C@@H](CO)C(N)=O)C(C)C [Analogue 16] (H-[Cha][Dab]I[Dab][dF]L[Dab][dV]LS-NH2)
Sensitization factor, clarithromycin, Klebsiella pneumoniae ATCC 13883 [1]: 2,048–4,096 | Sensitization factor, rifampicin, Klebsiella pneumoniae ATCC 13883 [1]: ≥8,192 | Sensitization factor, ampicillin, Acinetobacter baumannii ATCC 19606 [2, 17]: 2–4 | Sensitization factor, clarithromycin, Acinetobacter baumannii ATCC 19606 [2, 17]: 2,048 | Sensitization factor, vancomycin, Acinetobacter baumannii ATCC 19606 [2, 17]: 32–64 | Sensitization factor, rifampicin, Acinetobacter baumannii ATCC 19606 [2]: 4,096

Polymyxin B
MIC, K. pneumoniae UAMS-KPPR3 (K. pneumoniae UAMS-KPPR3): >32 µg/mL | MIC, Klebsiella pneumoniae AR 0109 [3]: 16 to 32 µg/mL | MIC, K. pneumoniae UAMS-KPPR1 (K. pneumoniae UAMS-KPPR1): >32 µg/mL | MIC, E. coli UAMS-ECPR1 (E. coli UAMS-ECPR1): 32 µg/mL | MIC, E. coli UAMS-ECPR2 (E. coli UAMS-ECPR2): 32 µg/mL

CCCCCCCCCC(=O)N[C@@H](Cc1c[nH]c2ccccc12)C(=O)N[C@H](CC(N)=O)C(=O)N[C@@H](CC(=O)O)C(=O)N[C@@H]1C(=O)NCC(=O)N[C@@H](CCCN)C(=O)N[C@@H](CC(=O)O)C(=O)N[C@H](C)C(=O)N[C@@H](CC(=O)O)C(=O)NCC(=O)N[C@H](CO)C(=O)N[C@@H]([C@H](C)CC(=O)O)C(=O)N[C@@H](CC(=O)c2ccccc2N)C(=O)O[C@@H]1C [daptomycin]
bound to plasma proteins [4]: 94%

CO[C@H]1/C=C/O[C@@]2(C)Oc3c(C)c(O)c4c(O)c(c(/C=N/N5CCN(C)CC5)c(O)c4c3C2=O)NC(=O)/C(C)=C\C=C\[C@H](C)[C@H](O)[C@@H](C)[C@@H](O)[C@@H](C)[C@H](OC(C)=O)[C@@H]1C [rifampicin, reference compound]
MIC of rifampicin against Gram-negative bacteria without C10X (Gram-negative bacteria): 8 to 32 µg/mL | MIC ([2]; Acinetobacter baumannii, ATCC19606, read-out: MIC of rifampicin alone, in μM): 19.4 µM

CCCCCC(=O)N[C@@H](CCN)C(=O)N[C@H](C(=O)N[C@@H](CCN)C(=O)N[C@H](Cc1ccccc1)C(=O)N[C@@H](CC(C)C)C(=O)N[C@@H](CCN)C(=O)N[C@@H](C(=O)N[C@@H](CC(C)C)C(=O)N[C@@H](CO)C(N)=O)C(C)C)[C@@H](C)CC [Analogue 1] (Hexanoyl-[Dab]I[Dab][dF]L[Dab][dV]LS-NH2)
Sensitization factor, rifampicin, Klebsiella pneumoniae ATCC 13883 [1]: 8,192 | Sensitization factor, rifampicin, Acinetobacter baumannii ATCC 19606 [2]: 4,096–8,192

CCCCCCCC(=O)N[C@@H](CCN)C(=O)N[C@H](C(=O)N[C@@H](CCN)C(=O)N[C@H](Cc1ccccc1)C(=O)N[C@@H](CC(C)C)C(=O)N[C@@H](CCN)C(=O)N[C@@H](C(=O)N[C@@H](CC(C)C)C(=O)N[C@@H](CCN)C(N)=O)C(C)C)[C@@H](C)CC [Analogue 9] (Octanoyl-[Dab]I[Dab][dF]L[Dab][dV]L[Dab]-NH2)
Sensitization factor, clarithromycin, Klebsiella pneumoniae ATCC 13883 [1]: 2,048 | Sensitization factor, rifampicin, Klebsiella pneumoniae ATCC 13883 [1]: ≥8,192 | Sensitization factor, clarithromycin, Acinetobacter baumannii ATCC 19606 [2, 17]: 4,096–8,192 | Sensitization factor, erythromycin, Acinetobacter baumannii ATCC 19606 [2, 17]: 128–256 | Sensitization factor, vancomycin, Acinetobacter baumannii ATCC 19606 [2, 17]: 64–128 | Sensitization factor, rifampicin, Acinetobacter baumannii ATCC 19606 [2]: 8,192

CCCCCCCC(=O)N[C@@H](CCN)C(=O)N[C@@H](CCN)C(=O)N[C@@H](CCN)C(=O)N[C@H](Cc1ccccc1)C(=O)N[C@@H](CC(C)C)C(=O)N[C@@H](CCN)C(=O)N[C@@H](C(=O)N[C@@H](CC(C)C)C(=O)N[C@@H](CCN)C(N)=O)C(C)C [Analogue 10] (Octanoyl-[Dab][Dab][Dab][dF]L[Dab][dV]L[Dab]-NH2)
MIC, S. aureus ATCC 43300 [5]: >32 µg/mL | MIC, P. aeruginosa ATCC 27853 (P. aeruginosa ATCC 27853 [6]): 16 to 32 µg/mL | Sensitization factor, rifampicin, Acinetobacter baumannii ATCC 19606 [2]: 256–512 | MIC, A. baumannii ATCC 19606 (A. baumannii ATCC 19606): >32 µg/mL

CCCCCCCCCC(=O)N[C@@H](CCN)C(=O)N[C@H](C(=O)N[C@@H](CCN)C(=O)N[C@H](Cc1ccccc1)C(=O)N[C@@H](CC(C)C)C(=O)N[C@@H](CCN)C(=O)N[C@@H](C(=O)N[C@@H](CC(C)C)C(=O)N[C@@H](CO)C(N)=O)C(C)C)[C@@H](C)CC [Analogue 12] (Decanoyl-[Dab]I[Dab][dF]L[Dab][dV]LS-NH2)
activity in the context of an established catheter-associated biofilm ([7]; data not shown): no activity

CCCCCCCCCC(=O)N[C@@H](CCN)C(=O)N[C@H](C(=O)N[C@H](C(=O)N[C@H](CC(C)C)C(=O)N[C@@H](CC(C)C)C(=O)N[C@@H](CCN)C(=O)N[C@@H](C(=O)N[C@@H](CC(C)C)C(=O)N[C@@H](CO)C(N)=O)C(C)C)[C@@H](C)O)[C@@H](C)CC [Analogue 13] (Decanoyl-[Dab]IT[dL]L[Dab][dV]LS-NH2)
MIC, S. aureus ATCC 43300 [5]: >32 µg/mL | synergism with rifampicin, in words ([2]; against Acinetobacter and Klebsiella): did not show synergism | MIC, A. baumannii ATCC 19606 (A. baumannii ATCC 19606): >32 µg/mL

CCCCCCC(=O)N[C@@H](CCN)C(=O)N[C@H](C(=O)N[C@@H](CCN)C(=O)N[C@H](Cc1ccccc1)C(=O)N[C@@H](CC(C)C)C(=O)N[C@@H](CCN)C(=O)N[C@@H](C(=O)N[C@@H](CC(C)C)C(=O)N[C@@H](CO)C(N)=O)C(C)C)C(C)C [Analogue 2] (Heptanoyl-[Dab]V[Dab][dF]L[Dab][dV]LS-NH2)
Sensitization factor, rifampicin, Klebsiella pneumoniae ATCC 13883 [1]: 4,096 | Sensitization factor, rifampicin, Acinetobacter baumannii ATCC 19606 [2]: 256–512

CC(C)C[C@H](NC(=O)[C@@H](Cc1ccccc1)NC(=O)[C@H](CCN)NC(=O)[C@H](Cc1ccccc1)NC(=O)[C@H](CCN)NC(=O)[C@@H](N)CC1CCCCC1)C(=O)N[C@@H](CCN)C(=O)N[C@H](CC(C)C)C(=O)N[C@@H](Cc1ccccc1)C(=O)N[C@@H](CO)C(N)=O [Analogue 17] (H-[Cha][Dab]F[Dab][dF]L[Dab][dL]FS-NH2)
reduction in the number of viable P. aeruginosa cells in an established biofilm (P. aeruginosa ATCC 27853 [8]): 2.6 log | concentration that significantly released intracellular potassium ions (S. aureus ATCC 29213 [9]): 32 to 64 µg/mL | impact of purified LPS on bactericidal activity (P. aeruginosa ATCC 27853 [10]): neutralized the bactericidal activity | reduction of viable P. aeruginosa cells (P. aeruginosa ATCC 27853 [11]; 8 μg/ml, 2 h): 2.2 log | viable P. aeruginosa cells at 24 h (P. aeruginosa ATCC 27853 [11]; 8 μg/ml, 24 h): significant bacterial regrowth | reduction of viable P. aeruginosa cells (P. aeruginosa ATCC 27853 [11]; 16 μg/ml, within 2 h): 3.7 logs | viable P. aeruginosa cells after 24 h exposure (P. aeruginosa ATCC 27853 [11]; 32 μg/ml or 16 μg/ml, 24 h): no viable cells were detected | reduction of viable P. aeruginosa cells (P. aeruginosa ATCC 27853 [11]; 32 μg/ml, within 2 h): 5.1 logs | viable S. aureus cells on exposure (S. aureus ATCC 29213 [12]; 8 μg/ml): Regrowth | reduction of viable S. aureus cells (S. aureus ATCC 29213 [12]; 16 μg/ml): 3.1 logs | reduction of viable S. aureus cells (S. aureus ATCC 29213 [12]; 32 μg/ml): 5.4 logs | increase in MIC in the presence of human serum [13]: 8 to 16 fold | reduction in activity in the presence of human serum [13]: 88–94% | concentration that significantly released intracellular potassium ions (P. aeruginosa ATCC 27853 [14]): 32 to 64 µg/mL | concentration that depolarized the membrane potential (P. aeruginosa ATCC 27853 [15]): ≥ 16 µg/mL | reduction of viable biofilm-associated S. aureus cells ([7]; 40 μg/mL (5 × MIC), 72 h exposure): 3 log | reduction of viable biofilm-associated S. aureus cells ([7]; 160 μg/mL (20 × MIC), 72 h exposure): 5 log | catheters completely cleared of viable bacteria ([7]; 20 times the MIC of each antibiotic, six catheters, 72 h exposure): 50% | concentration that depolarized the membrane potential (S. aureus ATCC 29213 [16]): ≥ 16 µg/mL
